Measurements: ChEMBL document CHEMBL4257484, “Membrane-active antimicrobial poly(amino-modified alkyl) β-cyclodextrins synthesized via click reactions” (Medchemcomm, 2018)
≈ marks a conversion by molar mass, not a printed value. Bridge positions count the residues as written; N and C are the ends. Square brackets hold non-standard residues; d marks the D form. Peptide text beside a SMILES is read from it. * marks the point of attachment. Octanoyl(6-Me) = CCC(C)CCCCC(=O)*; Orn = NCCC[C@H](N)C(=O)O; Dab = NCC[C@H](N)C(=O)O

Experiments:
Pseudomonas aeruginosa = assay: Antibacterial activity against drug-sensitive Pseudomonas aeruginosa PAO1 after 20 hrs by liquid microdilution method; type: functional; details: PAO1, 20 h
Outline: (§1)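 Two-fold serial dilutions of compound in Mueller–Hinton broth, inoculated with 1 × 10^4 cells and cultured at 37 °C for 20 h in microtiter wells.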

Enterococcus faecalis [1] = assay: Antibacterial activity against drug-resistant Enterococcus faecalis MS29030 after 18 to 20 hrs by agar dilution method; type: functional
Outline: (§2)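 Agar dilution per CLSI. Overnight broth cultures were diluted 100-fold, and one loopful (about 10^5 to 10^4 CFU) was spotted onto agar plates containing the CD. Growth was scored after 18–20 h at 37 °C. MIC values are in µM.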

Escherichia coli = assay: Antibacterial activity against drug-sensitive Escherichia coli K-12 W3110 after 20 hrs by liquid microdilution method; type: functional; details: K-12 substr. W3110, 20 h; outline: as §1
[2] = Hemolytic activity in rabbit RBC at 5 uM after 20 mins relative to control; type: ADME, cell-based, Oryctolagus cuniculus, Erythrocyte; details: rabbit red blood cells (erythrocytes), read-out: Activity
Outline: (§3)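 Rabbit erythrocytes suspended in 150 mM NaCl/10 mM Hepes-NaOH, pH 7.4, at 0.5% hematocrit (final) and incubated with compound at 37 °C. The table footnote gives 20 min; the methods section gives 30 min. Hemolysis was read as absorbance at 540 nm, with 50 µM lysolecithin defining 100% hemolysis.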

Salmonella typhimurium = assay: Antibacterial activity against drug-sensitive Salmonella typhimurium LT2 after 20 hrs by liquid microdilution method; type: functional, Salmonella enterica subsp. enterica serovar Typhimurium; details: Salmonella enterica, LT2, 20 h; outline: as §1
Enterococcus faecalis [3] = assay: Antibacterial activity against vancomycin-resistant Enterococcus faecalis MS29016 after 18 to 20 hrs by agar dilution method; type: functional; outline: as §2
[4] = Hemolytic activity in rabbit RBC at 2 uM after 20 mins relative to control; type: ADME, cell-based, Oryctolagus cuniculus, Erythrocyte; details: rabbit red blood cells (erythrocytes), read-out: Activity; outline: as §3
Enterococcus faecium = assay: Antibacterial activity against drug-resistant Enterococcus faecium MS29120 after 18 to 20 hrs by agar dilution method; type: functional; outline: as §2
Streptococcus agalactiae = assay: Antibacterial activity against drug-resistant Streptococcus agalactiae B1 after 18 to 20 hrs by agar dilution method; type: functional; outline: as §2
Staphylococcus aureus [5] = assay: Antibacterial activity against methicillin-sensitive Staphylococcus aureus FDA 209P after 20 hrs by liquid microdilution method; type: functional; outline: as §1
Bacillus subtilis = assay: Antibacterial activity against drug-sensitive Bacillus subtilis 168 after 20 hrs by liquid microdilution method; type: functional; details: subsp. subtilis str. 168, 20 h; outline: as §1
[6] = Hemolytic activity in rabbit RBC at 50 uM after 20 mins relative to control; type: ADME, cell-based, Oryctolagus cuniculus, Erythrocyte; details: rabbit red blood cells (erythrocytes), read-out: Activity; outline: as §3
Staphylococcus aureus [7] = assay: Antibacterial activity against methicillin-resistant Staphylococcus aureus MS29202 after 18 to 20 hrs by agar dilution method; type: functional; outline: as §2
[8] = Lipophilicity, log P of the compound; type: physicochemical; details: octanol/water
[9] = Hemolytic activity in rabbit RBC at 1 uM after 20 mins relative to control; type: ADME, cell-based, Oryctolagus cuniculus, Erythrocyte; details: rabbit red blood cells (erythrocytes), read-out: Activity; outline: as §3
[10] = Hemolytic activity in rabbit RBC at 10 uM after 20 mins relative to control; type: ADME, cell-based, Oryctolagus cuniculus, Erythrocyte; details: rabbit red blood cells (erythrocytes), read-out: Activity; outline: as §3
[11] = Hemolytic activity in rabbit RBC at 20 uM after 20 mins relative to control; type: ADME, cell-based, Oryctolagus cuniculus, Erythrocyte; details: rabbit red blood cells (erythrocytes), read-out: Activity; outline: as §3

| Compound | MIC (Pseudomonas aeruginosa) | MIC (Enterococcus faecalis [1]) | MIC (Escherichia coli) | hemolysis at 20 min, 5 µM [2] | MIC (Salmonella typhimurium) | MIC (Enterococcus faecalis [3]) | hemolysis at 20 min, 2 µM [4] | MIC (Enterococcus faecium) | MIC (Streptococcus agalactiae) | MIC (Staphylococcus aureus [5]) | MIC (Bacillus subtilis) | hemolysis at 20 min, 50 µM [6] | MIC (Staphylococcus aureus [7]) | logP [8] | hemolysis at 20 min, 1 µM [9] | hemolysis at 20 min, 10 µM [10] | hemolysis at 20 min, 20 µM [11] |
| --- | --- | --- | --- | --- | --- | --- | --- | --- | --- | --- | --- | --- | --- | --- | --- | --- | --- |
| O[C@@H]1[C@@H](O)[C@H]2O[C@H]3[C@H](O)[C@@H](O)[C@@H](O[C@H]4[C@H](O)[C@@H](O)[C@@H](O[C@H]5[C@H](O)[C@@H](O)[C@@H](O[C@H]6[C@H](O)[C@@H](O)[C@@H](O[C@H]7[C@H](O)[C@@H](O)[C@@H](O[C@H]8[C@H](O)[C@@H](O)[C@@H](O[C@@H]1[C@@H](Cn1cc(CNCc9ccccc9)nn1)O2)O[C@@H]8Cn1cc(CNCc2ccccc2)nn1)O[C@@H]7Cn1cc(CNCc2ccccc2)nn1)O[C@@H]6Cn1cc(CNCc2ccccc2)nn1)O[C@@H]5Cn1cc(CNCc2ccccc2)nn1)O[C@@H]4Cn1cc(CNCc2ccccc2)nn1)O[C@@H]3Cn1cc(CNCc2ccccc2)nn1 | 21 µM (≈ 48.9 µg/mL) | > 41 µM | 21 µM (≈ 48.9 µg/mL) | 4% | 21 µM (≈ 48.9 µg/mL) | 41 µM (≈ 95.4 µg/mL) | 4% | 41 µM (≈ 95.4 µg/mL) | 21 µM (≈ 48.9 µg/mL) | 5 µM (≈ 11.6 µg/mL) | 5 µM (≈ 11.6 µg/mL) | 11% | 41 µM (≈ 95.4 µg/mL) | -0.26 | 2% | 2% | 3% |
| NCCCCCCCc1cn(C[C@H]2O[C@@H]3O[C@H]4[C@H](O)[C@@H](O)[C@@H](O[C@H]5[C@H](O)[C@@H](O)[C@@H](O[C@H]6[C@H](O)[C@@H](O)[C@@H](O[C@H]7[C@H](O)[C@@H](O)[C@@H](O[C@H]8[C@H](O)[C@@H](O)[C@@H](O[C@H]9[C@H](O)[C@@H](O)[C@@H](O[C@H]2[C@H](O)[C@H]3O)O[C@@H]9Cn2cc(CCCCCCCN)nn2)O[C@@H]8Cn2cc(CCCCCCCN)nn2)O[C@@H]7Cn2cc(CCCCCCCN)nn2)O[C@@H]6Cn2cc(CCCCCCCN)nn2)O[C@@H]5Cn2cc(CCCCCCCN)nn2)O[C@@H]4Cn2cc(CCCCCCCN)nn2)nn1 | > 42 µM | > 42 µM | > 42 µM | 4% | > 42 µM | > 42 µM | 1% | 21 µM (≈ 48 µg/mL) | 42 µM (≈ 96 µg/mL) | 3 to 21 µM (≈ 6.85 to 48 µg/mL) | 5 µM (≈ 11.4 µg/mL) | 3% | 42 µM (≈ 96 µg/mL) | -0.43 | 3% | 3% | 4% |
| CC(C)CCCNCc1cn(C[C@H]2O[C@@H]3O[C@H]4[C@H](O)[C@@H](O)[C@@H](O[C@H]5[C@H](O)[C@@H](O)[C@@H](O[C@H]6[C@H](O)[C@@H](O)[C@@H](O[C@H]7[C@H](O)[C@@H](O)[C@@H](O[C@H]8[C@H](O)[C@@H](O)[C@@H](O[C@H]9[C@H](O)[C@@H](O)[C@@H](O[C@H]2[C@H](O)[C@H]3O)O[C@@H]9Cn2cc(CNCCCC(C)C)nn2)O[C@@H]8Cn2cc(CNCCCC(C)C)nn2)O[C@@H]7Cn2cc(CNCCCC(C)C)nn2)O[C@@H]6Cn2cc(CNCCCC(C)C)nn2)O[C@@H]5Cn2cc(CNCCCC(C)C)nn2)O[C@@H]4Cn2cc(CNCCCC(C)C)nn2)nn1 | 5 µM (≈ 11.4 µg/mL) | > 42 µM | 10 µM (≈ 22.8 µg/mL) | 7% | 10 µM (≈ 22.8 µg/mL) | 42 µM (≈ 96 µg/mL) | 5% | 10 µM (≈ 22.8 µg/mL) | 5 µM (≈ 11.4 µg/mL) | 3 to 10 µM (≈ 6.85 to 22.8 µg/mL) | 3 µM (≈ 6.85 µg/mL) | 56% | 21 µM (≈ 48 µg/mL) | -0.15 | 5% | 15% | 23% |
| O[C@@H]1[C@@H](O)[C@H]2O[C@H]3[C@H](O)[C@@H](O)[C@@H](O[C@H]4[C@H](O)[C@@H](O)[C@@H](O[C@H]5[C@H](O)[C@@H](O)[C@@H](O[C@H]6[C@H](O)[C@@H](O)[C@@H](O[C@H]7[C@H](O)[C@@H](O)[C@@H](O[C@H]8[C@H](O)[C@@H](O)[C@@H](O[C@@H]1[C@@H](Cn1cc(CNCC9CCCC9)nn1)O2)O[C@@H]8Cn1cc(CNCC2CCCC2)nn1)O[C@@H]7Cn1cc(CNCC2CCCC2)nn1)O[C@@H]6Cn1cc(CNCC2CCCC2)nn1)O[C@@H]5Cn1cc(CNCC2CCCC2)nn1)O[C@@H]4Cn1cc(CNCC2CCCC2)nn1)O[C@@H]3Cn1cc(CNCC2CCCC2)nn1 | > 42 µM | > 42 µM | 21 µM (≈ 47.7 µg/mL) | 1% | > 42 µM | > 42 µM | 1% | 21 µM (≈ 47.7 µg/mL) | 10 µM (≈ 22.7 µg/mL) | 1 to 5 µM (≈ 2.27 to 11.4 µg/mL) | 21 µM (≈ 47.7 µg/mL) | 8% | 21 µM (≈ 47.7 µg/mL) | -0.58 | 2% | 1% | 2% |
| O[C@@H]1[C@@H](O)[C@H]2O[C@H]3[C@H](O)[C@@H](O)[C@@H](O[C@H]4[C@H](O)[C@@H](O)[C@@H](O[C@H]5[C@H](O)[C@@H](O)[C@@H](O[C@H]6[C@H](O)[C@@H](O)[C@@H](O[C@H]7[C@H](O)[C@@H](O)[C@@H](O[C@H]8[C@H](O)[C@@H](O)[C@@H](O[C@@H]1[C@@H](Cn1cc(CNCC9CCC9)nn1)O2)O[C@@H]8Cn1cc(CNCC2CCC2)nn1)O[C@@H]7Cn1cc(CNCC2CCC2)nn1)O[C@@H]6Cn1cc(CNCC2CCC2)nn1)O[C@@H]5Cn1cc(CNCC2CCC2)nn1)O[C@@H]4Cn1cc(CNCC2CCC2)nn1)O[C@@H]3Cn1cc(CNCC2CCC2)nn1 | > 43 µM | > 43 µM | > 43 µM | 0% | > 43 µM | > 43 µM | 0% | > 43 µM | > 43 µM | 5 to 11 µM (≈ 10.9 to 23.9 µg/mL) | 3 µM (≈ 6.52 µg/mL) | 0% | > 43 µM | -1 | 0% | 0% | 0% |
| O[C@@H]1[C@@H](O)[C@H]2O[C@H]3[C@H](O)[C@@H](O)[C@@H](O[C@H]4[C@H](O)[C@@H](O)[C@@H](O[C@H]5[C@H](O)[C@@H](O)[C@@H](O[C@H]6[C@H](O)[C@@H](O)[C@@H](O[C@H]7[C@H](O)[C@@H](O)[C@@H](O[C@H]8[C@H](O)[C@@H](O)[C@@H](O[C@@H]1[C@@H](Cn1cc(CNCC9CC9)nn1)O2)O[C@@H]8Cn1cc(CNCC2CC2)nn1)O[C@@H]7Cn1cc(CNCC2CC2)nn1)O[C@@H]6Cn1cc(CNCC2CC2)nn1)O[C@@H]5Cn1cc(CNCC2CC2)nn1)O[C@@H]4Cn1cc(CNCC2CC2)nn1)O[C@@H]3Cn1cc(CNCC2CC2)nn1 | > 45 µM | – | > 45 µM | 0% | > 45 µM | – | 0% | – | – | > 45 µM | > 45 µM | 0% | – | -1.4 | 0% | 0% | 0% |
| CC(C)C[C@@H]1NC(=O)[C@H](CCCN)NC(=O)[C@H](C(C)C)NC(=O)[C@@H]2CCCN2C(=O)[C@@H](Cc2ccccc2)NC(=O)[C@H](CC(C)C)NC(=O)[C@H](CCCN)NC(=O)[C@H](C(C)C)NC(=O)[C@@H]2CCCN2C(=O)[C@@H](Cc2ccccc2)NC1=O (cyclo(V[Orn]L[dF]PV[Orn]L[dF]P)) | 56 µM (≈ 63.9 µg/mL) | – | 28 µM (≈ 32 µg/mL) | – | – | – | – | – | – | 7 µM (≈ 7.99 µg/mL) | – | – | – | – | – | – | – |
| CCC(C)CCCCC(=O)N[C@@H](CCN)C(=O)N[C@H](C(=O)N[C@@H](CCN)C(=O)N[C@H]1CCNC(=O)[C@H]([C@@H](C)O)NC(=O)[C@H](CCN)NC(=O)[C@H](CCN)NC(=O)[C@H](CC(C)C)NC(=O)[C@@H](Cc2ccccc2)NC(=O)[C@H](CCN)NC1=O)[C@@H](C)O (stereo not given in full) ({Octanoyl(6-Me)}-[Dab]T[Dab][Dab][Dab][dF]L[Dab][Dab]T; lactam 4-C) | 1 µM (≈ 1.2 µg/mL) | – | 1 µM (≈ 1.2 µg/mL) | – | 1 µM (≈ 1.2 µg/mL) | – | – | – | – | 23 µM (≈ 27.7 µg/mL) | 6 µM (≈ 7.22 µg/mL) | – | – | – | – | – | – |
